Data as given in paper PMC8346222 (Science Advances, 2021).
In brackets after ≈: the same amount, converted by molar mass.

Experiments:
Test in all cases: Minimum inhibitory concentration, broth microdilution
Format in all cases: cell-based
[1] = system: Escherichia coli ATCC 2452; conditions: ATCC2452, read-out: Minimum inhibitory concentration
In short: (§1)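 Broth microdilution per CLSI: test agents serially diluted across plates. Inoculum set to 0.5 McFarland, diluted in cation-adjusted Mueller Hinton broth to ~5 × 10^5 CFU/ml, then incubated aerobically at 37°C for 16 to 18 h. Gentamicin and imipenem were run as control antibiotics.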

[2] = system: Escherichia coli ATCC 2469; conditions: ATCC2469, read-out: Minimum inhibitory concentration
In short: as §1

[3] = system: Klebsiella pneumoniae NR-41920; conditions: NR41920, read-out: Minimum inhibitory concentration
In short: as §1

[4] = system: Pseudomonas aeruginosa NR-50573; conditions: NR50573, read-out: Minimum inhibitory concentration
In short: as §1

For CNC(C)C1CCC(N)C(OC2C(N)CC(N)C(OC3OCC(C)(O)C(NC)C3O)C2O)O1 (centres unmarked) [Gentamicin], the MIC [1] was over 64 µg/mL, the MIC [2] was over 64 µg/mL and the MIC [3] was 64 µg/mL (≈ 134 µM). The MIC [4] was 1 µg/mL (≈ 2.09 µM).

C[C@@H](O)[C@H]1C(=O)N2C(C(=O)O)=C(SCCN=CN)C[C@H]12 [Imipenem] showed an MIC [1] of 16 µg/mL (≈ 53.4 µM), an MIC [2] of 16 µg/mL (≈ 53.4 µM) and an MIC [3] of 8 µg/mL (≈ 26.7 µM). It also gave an MIC [4] of 1 µg/mL (≈ 3.34 µM).
